The source made the active and inactive calls. Unless noted, the calls are words filed in the database; no cut-off is given here.
Tests used:
Mus musculus [1] = species: Mus musculus; assay: Inhibition of TLR4/IL-1R in BALB/c mouse BMDM assessed as downregulation of LPS-stimulated MyD88 protein expression at 1 ug/mL after 20 hrs by Western blotting analysis relative to control
How it was run: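 Bone marrow macrophages were treated 20 h with medium, compound (1 or 5 μg/mL) or LPS (100 ng/mL) and lysed in modified RIPA buffer. Protein (30 μg) was separated on Bis-Tris gels, and MyD88 and GAPDH were detected by Western blot with ECL. Densitometric MyD88:GAPDH ratio was normalized to the RPMI value, from six analyses.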

[2] = Cytotoxicity against mouse BMDC assessed as reduction in cell viability
Mus musculus [3] = assay: (§1) Antiinflammatory activity in DBA/1 mouse collagen-induced arthritis model assessed as reduction in number of PMA/ionomycin-stimulated CD4+ T cells expressing IL-17 at 50 ug/kg, sc administered 2 days prior to collagen challenge continued till day 21 post collagen challenge by flow cytometric analysis relative to control; assay type: functional, organism-based; details: T-cell
How it was run: (§2)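 CIA mice given test agent (1 μg/dose) or PBS subcutaneously on days −2, 0 and 21. Draining lymph node cells (10^6/mL) in complete RPMI were stimulated ± 50 ng/mL PMA plus 500 ng/mL ionomycin, with 10 μg/mL brefeldin A for 5 h at 37 °C. Cells were surface-stained for CD4, CD8 and γδ, fixed and permeabilized, then stained for intracellular IFNγ and IL-17A. Gating used isotype controls. Cell numbers per individual mouse; naive n = 7, treated groups n = 13.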

Mus musculus [4] = assay: as §1, with “CD8+” for “CD4+”, “IFNgamma” for “IL-17”; assay type: functional, organism-based; details: T-cell; how it was run: as §2
Mus musculus [5] = assay: Antiinflammatory activity in DBA/1 mouse collagen-induced arthritis model assessed as reduction in total number of DLN cells at 50 ug/kg, sc administered 2 days prior to collagen challenge continued till day 21 post collagen challenge; assay type: functional, organism-based
How it was run: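 Dosing was 1 μg/dose or PBS given subcutaneously on days −2, 0 and 21 of CIA. Total, CD4+, CD8+ and γδ T cell numbers in draining lymph nodes were counted by flow cytometry for each mouse. Naive mice not exposed to collagen served as a further control (naive n = 7; PBS and treated n = 13).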

[6] = Cytotoxicity against CpG-stimulated BALB/c mouse BMDM assessed as loss of cell viability at 5 ug/mL preincubated for 18 hrs followed by CpG challenge measured after 24 hrs by 7-AAD staining-based flow cytometric analysis
How it was run: (§3)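 BALB/c bone marrow macrophages (2 × 10^5/well) were rested 24 h in complete RPMI, then given 5 μg/mL compound for 18 h. Cells were stained with 7-AAD for 10 min on ice and the dead fraction read by flow cytometry. One experiment is representative of two.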

[7] = Cytotoxicity against LPS-stimulated BALB/c mouse BMDM assessed as loss of cell viability at 5 ug/mL preincubated for 18 hrs followed by LPS challenge measured after 24 hrs by 7-AAD staining-based flow cytometric analysis; how it was run: as §3
[8] = molecular target: T1, Toll-like receptor 9 (Mus musculus) (UniProt Q9EQU3); assay: Inhibition of TLR9 in BALB/c mouse BMDM assessed as downregulation of CpG-stimulated IL-6 level at 5 ug/ml preincubated for 18 hrs followed by CpG challenge measured after 24 hrs by ELISA relative to control
T1 sequence (whole entry): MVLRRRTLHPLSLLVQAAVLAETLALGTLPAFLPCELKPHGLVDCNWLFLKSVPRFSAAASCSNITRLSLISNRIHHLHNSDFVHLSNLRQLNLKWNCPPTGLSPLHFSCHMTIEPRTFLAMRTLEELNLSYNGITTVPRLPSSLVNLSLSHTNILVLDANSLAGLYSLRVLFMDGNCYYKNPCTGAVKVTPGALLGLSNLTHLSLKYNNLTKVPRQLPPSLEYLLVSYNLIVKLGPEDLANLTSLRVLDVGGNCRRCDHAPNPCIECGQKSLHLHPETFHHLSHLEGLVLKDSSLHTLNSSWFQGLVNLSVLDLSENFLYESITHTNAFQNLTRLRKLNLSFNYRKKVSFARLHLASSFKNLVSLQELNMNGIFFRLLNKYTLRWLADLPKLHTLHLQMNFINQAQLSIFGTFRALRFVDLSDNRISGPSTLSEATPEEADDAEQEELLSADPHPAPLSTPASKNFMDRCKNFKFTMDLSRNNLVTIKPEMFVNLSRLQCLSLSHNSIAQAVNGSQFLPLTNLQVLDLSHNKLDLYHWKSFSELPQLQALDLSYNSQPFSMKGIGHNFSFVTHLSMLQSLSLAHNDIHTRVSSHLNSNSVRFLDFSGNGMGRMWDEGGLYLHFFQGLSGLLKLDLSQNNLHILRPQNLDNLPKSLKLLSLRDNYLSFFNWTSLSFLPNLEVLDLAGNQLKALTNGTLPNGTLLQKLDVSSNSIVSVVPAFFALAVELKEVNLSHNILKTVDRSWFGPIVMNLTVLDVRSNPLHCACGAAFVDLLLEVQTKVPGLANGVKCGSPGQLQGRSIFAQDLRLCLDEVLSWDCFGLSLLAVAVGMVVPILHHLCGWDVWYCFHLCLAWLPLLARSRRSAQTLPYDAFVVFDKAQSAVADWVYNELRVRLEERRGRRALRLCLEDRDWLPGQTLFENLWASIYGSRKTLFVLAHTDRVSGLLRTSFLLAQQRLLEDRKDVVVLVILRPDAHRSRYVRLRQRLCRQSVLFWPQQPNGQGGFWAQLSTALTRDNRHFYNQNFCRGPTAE
How it was run: (§4)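 BALB/c male bone marrow macrophages were differentiated 7 days with L929 supernatant (≥99% CD11b+/F4/80+). Cells were plated at 2 × 10^5/well in triplicate, rested overnight, and given compounds at 5 μg/mL for 18 h. They were then stimulated with 100 ng/mL S. minnesota LPS, 10 ng/mL Pam3CSK4 (BLP) or 0.01 μM CpG for 24 h. Supernatant IL-12p40 and IL-6 were measured by ELISA (sensitivity 16 pg/mL).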

[9] = molecular target: T1, Toll-like receptor 9 (Mus musculus); assay: Inhibition of TLR9 in BALB/c mouse BMDM assessed as downregulation of CpG-stimulated IL-12p40 level at 5 ug/ml preincubated for 18 hrs followed by CpG challenge measured after 24 hrs by ELISA relative to control; how it was run: as §4
Mus musculus [10] = species: Mus musculus; assay: Inhibition of TLR4/IL-1R in BALB/c mouse BMDM assessed as downregulation of LPS-stimulated MyD88 expression at 5 ug/mL preincubated for 2 hrs followed by LPS challenge measured after 18 hrs by flow cytometric analysis (reference value: 127%); values are per cent of control

## CN(C)CCS(=O)(=O)Cc1ccc(Br)cc1
Mus musculus [1]
  fold change (FC): 1.09
[2]
  Activity: Non-toxic
Mus musculus [3]
  Activity: Active
Mus musculus [4]
  Activity: Active
Mus musculus [5]
  Activity: Active
[6]
  Activity: Non-toxic
[7]
  Activity: Non-toxic
[8]
  inhibition: Active
[9]
  inhibition: Active
Mus musculus [10]
  residual activity: 95.7%

Source: ChEMBL document CHEMBL3108700, “Designing anti-inflammatory drugs from parasitic worms: a synthetic small molecule analogue of the Acanthocheilonema viteae product ES-62 prevents development of collagen-induced arthritis” (J Med Chem, 2013)
